pIC50: −log10 of the molar value.
Key:
[1] = system: Trypanosoma cruzi; experiment: Trypanocidal activity against trypamostigote form of Trypanosoma cruzi Y infected in African green monkey Vero cells after 24 hrs by neubauer chamber method; type: functional, organism-based
Outline: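 Y strain trypomastigotes harvested from Vero cell supernatants, 4 × 10^5 cells/well, compounds in triplicate, benznidazole as positive control. Incubated 24 h at 37 °C, 5% CO2. Motile parasites counted in a Neubauer chamber; untreated wells = 100%. IC50 by nonlinear regression over at least seven concentrations.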

[2] = system: Trypanosoma cruzi; experiment: Trypanocidal activity against epimastigote form of Trypanosoma cruzi Dm28c after 11 days by neubauer chamber method; type: functional; conditions: 264 h
[3] = Lipophilicity, log P of compound; type: physicochemical; conditions: octanol/water
[4] = Cytotoxicity against BALB/c mouse splenocytes assessed as highest non-toxic concentration causing >90 % incorporation of [3H]-thymidine after 24 hrs by beta counting method; type: cell-based, Splenocyte; conditions: read-out: MNTD90
Outline: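 BALB/c mouse splenocytes at 5 × 10^6 cells/well in RPMI-1640 with 10% inactivated FBS. Compounds were dissolved in DMSO (10 mg/mL stock) and serially diluted to 1.0, 5.0, 10, 25, 50 and 100 (final), in triplicate. Controls were saponin and medium with DMSO. 3H-thymidine was added, then 24 h at 37 °C, 5% CO2, and beta counting. Untreated = 100%; >90% incorporation counted as nontoxic.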

[5] = Selectivity index, ratio of MNTD90 for cytotoxicity against BALB/c mouse splenocytes to IC50 for trypamostigote form of Trypanosoma cruzi Y infected in African green monkey Vero cells; type: toxicity, cell-based; conditions: read-out: Selectivity Index

logP [3]	SMILES	pIC50 [1]	pIC50 [2]	MNTC at 24 h [4] [µM]	selectivity ratio [5]
4.98	O=C1c2ccccc2C(=O)N1Nc1nc(-c2ccc3ccccc3c2)cs1	5.33	5.10	269	–
5.66	O=C1c2ccccc2C(=O)N1Nc1nc(-c2ccc(-c3ccccc3)cc2)cs1	4.56	5.40	252	–
–	O=C1c2ccccc2C(=O)N1C/C=N/N=c1\scc(-c2ccccc2)n1-c1ccccc1	5.06	–	228	–
–	O=C1c2ccccc2C(=O)N1Nc1nc(-c2ccc(Cl)cc2Cl)cs1	4.64	5.00	12.8	–
–	O=C1c2ccccc2C(=O)N1C/C=N/N=c1\scc(-c2ccc([N+](=O)[O-])cc2)n1-c1ccccc1	5.49	4.91	207	64.6
–	O=C1c2ccccc2C(=O)N1Nc1nc(-c2ccc(Cl)c(Cl)c2)cs1	4.05	4.16	2.6	–
–	O=C1c2ccccc2C(=O)N1Nc1nc(-c2cccc([N+](=O)[O-])c2)cs1	4.04	4.36	2.7	–
–	O=C1c2ccccc2C(=O)N1C/C=N/NC(=S)Nc1ccccc1	–	4.43	50	–
–	O=C1c2ccccc2C(=O)N1C/C=N/N=c1\scc(-c2ccc(Cl)cc2)n1-c1ccccc1	4.74	4.97	211	–
–	O=C1c2ccccc2C(=O)N1Nc1nc(-c2ccc(F)cc2)cs1	4.28	4.58	2.9	–
–	O=C1c2ccccc2C(=O)N1C/C=N/N=c1\scc(-c2ccc(Cl)c(Cl)c2)n1-c1ccccc1	–	–	197	–
–	COc1ccc(-c2cs/c(=N\N=C\CN3C(=O)c4ccccc4C3=O)n2-c2ccccc2)cc1	5.00	–	213	–
–	O=C1c2ccccc2C(=O)N1Nc1nc(-c2ccc(Br)cc2)cs1	4.05	4.83	2.5	–
–	O=C1c2ccccc2C(=O)N1C/C=N/N=c1\scc(-c2ccc(-c3ccccc3)cc2)n1-c1ccccc1	4.01	4.35	194	–
